Assay outcomes (PubChem BioAssay)
TCR-CD3 inh: human TCR-CD3 binding inhibition | TAMRA-labeled TCR probe fluorescence, biochemical | inhibition, % at 9.4 µM | 360,000 compounds, 0.37% hits; in the data active means inhibition above about 19%;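 further: recombinant mutant TCR 2C K166C tagged with TAMRA read by polarization; 0% = receptor in buffer alone and 100% = receptor with positive control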
PRMT1 FP inh: PRMT1 (human) inhibition, primary screen; 370,000 compounds, 1.3% hits; inhibition, % at 2.79 µM; recombinant PRMT1, activity-based probe fluorescence polarization; Q99873; AID 652257;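 active means inhibition above about 21% made by adding two undisclosed values, limit read from the data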
HTRA1 inhibitor: blocks human HTRA1 serine peptidase. inhibition, % at 5.96 µM. 340,000 compounds, 0.5% hits. recombinant HTRA1, FP-rhodamine activity-based probe, fluorescence polarization; in the data active means inhibition above about 36%;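 further: 0% = enzyme with DMSO and 100% = wells lacking enzyme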
mABHD4 FP: inhibitors of mouse ABHD4 | AID 720543 | purified mABHD4, FP-Rh probe fluorescence polarization | 370,000 compounds, 0.54% hits | inhibition, % at 8.92 µM | Q8VD66;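 active means inhibition exceeding the mean over every tested compound plus 3 SD, cut at about 30% in these data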;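 further: 0% = plate median of compound wells and 100% = S159A mutant with DMSO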
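System: mouse ABHD4 enzyme, wild type / Medium: HEPES pH 7.0, NaCl, Pluronic buffer / Reagent: FP-Rh activity-based fluorescent probe / Control set: S159A mutant high control, sample median low control / Detection: fluorescence polarization with parallel and perpendicular emission, 525/598 nm / Schedule: 45 min + 60 min at 25 °C / Compound dosing: 8.92 µM, single dose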
ATG4B inh: inhibitors of human ATG4B cysteine protease; Q9Y4P1; inhibition, % at 8.33 µM; 340,000 compounds, 0.51% hits; ATG4B cleavage of LC3-PLA2, NBD-HPC fluorescence, 1 h; in the data active means inhibition above about 40%
SIAE inh: blocks human sialic acid acetylesterase; AID 1053197; SIAE FP-Rh probe binding, fluorescence polarization; 370,000 compounds, 0.69% hits; inhibition, % at 9.66 µM; Q9HAT2;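 active means inhibition above a cutoff: mean of compounds within the control limits plus 3 SD of those, cut at about 17% in these data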;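 further: 0% = plate median of compound wells and 100% = probe without SIAE protein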
Target sequence (Q9HAT2 whole entry, looked up): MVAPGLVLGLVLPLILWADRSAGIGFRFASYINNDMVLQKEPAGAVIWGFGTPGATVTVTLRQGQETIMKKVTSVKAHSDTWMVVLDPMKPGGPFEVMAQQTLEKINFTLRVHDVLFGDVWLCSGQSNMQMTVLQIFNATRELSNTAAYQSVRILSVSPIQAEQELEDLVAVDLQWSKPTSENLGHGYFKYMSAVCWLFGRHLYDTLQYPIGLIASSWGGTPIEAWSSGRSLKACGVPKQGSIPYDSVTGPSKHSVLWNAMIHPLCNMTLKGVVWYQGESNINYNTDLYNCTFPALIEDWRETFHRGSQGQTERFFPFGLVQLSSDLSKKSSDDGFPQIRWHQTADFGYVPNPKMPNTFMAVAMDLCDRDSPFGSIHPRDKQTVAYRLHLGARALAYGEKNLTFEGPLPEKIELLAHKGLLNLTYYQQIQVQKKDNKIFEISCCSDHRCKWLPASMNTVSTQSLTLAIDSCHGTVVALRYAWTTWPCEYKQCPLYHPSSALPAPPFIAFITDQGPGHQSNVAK
SIAE inh conf: confirmation of human SIAE inhibitors | shares compounds with SIAE inh | inhibition, % at 9.66 µM | SIAE FP-Rh activity-based probe, fluorescence polarization | 2,300 compounds, 13% hits;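 active means mean inhibition of the replicates above the hit cutoff set in the primary screen, cut at about 17% in these data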;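 further: 0% = SIAE with DMSO and probe and 100% = probe without SIAE; inhibitors lower polarization as more probe stays unbound to SIAE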
* hit, by the source's call; . = no result given. Sampled rows, rich in hits. Any-hit rate of the full collection: about 2.9%.

SMILES | TCR-CD3 inh | PRMT1 FP inh | HTRA1 inhibitor | mABHD4 FP | ATG4B inh | SIAE inh | SIAE inh conf
COc1ccccc1CNC(=O)COC(=O)c1ccc(C)s1 | 5 | 2 | -4 | 4 | 0 | 23* | 4
O=C(NCc1ccco1)O[C@H]1CC[C@@]23CCCN2C(=O)CCC[C@H]3C1 | . | 3 | . | 5 | . | 0 | .
COc1ccc(-c2nc(C)sc2CC(=O)O)cc1 | -2 | 1 | 2 | 6 | -5 | -3 | .
COc1ccccc1CNC(=O)COC(=O)c1ccco1 | 2 | -2 | 4 | -10 | 7 | -18 | .
O=C(C1CCN(S(=O)(=O)c2ccc3[nH]c(=O)oc3c2)CC1)N1CCCC1 | . | -4 | . | 4 | . | 4 | .
COC(=O)c1ccccc1Nc1ccccc1 | -5 | 1 | -5 | 1 | -13 | 3 | .
Nc1sc(-c2ccccc2)cc1C(=O)NCCc1c[nH]c2ccccc12 | -2 | 5 | . | 1 | . | 26* | 8
CN(c1ccccc1)S(=O)(=O)c1ccc2c(c1)oc(=O)n2C | 0 | 2 | -4 | 4 | 2 | -6 | .
COCCSc1nnc(NC(=O)c2ccc3c(c2)OCO3)s1 | -1 | -1 | 9 | 4 | 3 | 18* | -2
CCOc1ccccc1NC(=O)N1CCc2ccccc2C1 | 0 | 0 | 8 | -1 | 1 | 18* | -1
CCc1cc(/C(Cc2ccccn2)=N\O)c(O)cc1O | -9 | -1 | 11 | 3 | -3 | 19* | 22*
Cc1[nH]c2ccccc2c1/C=N/NC(=S)NCc1ccccc1 | -3 | 1 | 24 | 19 | -6 | 22* | 19*
Cc1ccc(NC(=O)CN2C(=O)N/C(=C/c3ccc(C)s3)C2=O)cc1 | 5 | 4 | -6 | 0 | -3 | -11 | .
Cc1ccccc1C(=O)N(Cc1ccccn1)CC1CCCO1 (configuration not stated) | . | 1 | . | 3 | . | -1 | .
CCN(CCO)c1nc(SC)nc2c1sc1nc(-c3ccco3)c3c(c12)CCC3 | . | . | -17 | . | 1 | . | .
COc1cccc2c1O/C(=N\O)C(C(=O)Nc1ccc(C)cc1)C2 (configuration not stated) | 4 | -2 | 2 | -6 | 4 | 21* | 5
Oc1ccc(/C=N/Nc2ncnc3nc[nH]c23)cc1 | 3 | -1 | 4 | 2 | -10 | 18* | -2
Cc1cc(N/C(=C\C(=O)c2ccccc2)c2ccccc2)ccc1Br | -4 | -4 | . | -1 | . | -3 | .
CC(C)=CCC[C@@]1(C(=O)O)[C@H]2CC=C(CO)[C@@H]1CC/C(C)=C/CC/C(C)=C/C2 | . | 2 | . | -12 | . | -2 | .
COc1ccc(Nc2ncnc3sc(-c4ccccc4)cc23)cc1 | -9 | 4 | -20 | 1 | 12 | 33* | 1
Cc1c(C2(O)CCCCC2)[nH]c2cnccc12 | 3 | -4 | 2 | -2 | 9 | 23* | -3
C[C@@H]1CCN(C2CC2)S(=O)(=O)c2c(cccc2N2CCC[C@H]2CO)O1 | . | -9 | . | 1 | . | -2 | .
O=C(c1cccs1)N1CC[C@H]2[C@H](CCCN2Cc2cc(F)cc(F)c2)C1 | . | 2 | . | -6 | . | 3 | .
S=C(Nc1ccc(Cl)cc1)N1CCN(Cc2ccccc2)CC1 | -6 | 1 | -9 | -2 | -30 | 18* | 6
CN(C)c1ccc(C(CNS(=O)(=O)c2ccc(F)c(F)c2)c2c[nH]c3ccccc23)cc1 (configuration not stated) | 4 | 1 | 11 | -10 | 18 | 27* | 3
SMILES | TCR-CD3 inh | PRMT1 FP inh | HTRA1 inhibitor | mABHD4 FP | ATG4B inh | SIAE inh | SIAE inh conf
O=C1[C@@H]2CSCN2C(=O)CN1Cc1ccccc1F | 2 | -8 | -1 | 0 | 3 | 19* | 3
Cc1[nH]c2ccccc2c1CCNC(=O)c1ccc2c(c1[N+](=O)[O-])C(=O)c1ccccc1C2=O | -2 | 1 | 21 | 6 | -10 | 4 | .
CN(C(=O)c1ccc(OC2CCN(C(=O)c3cccnc3)CC2)cc1)C1CCCCC1 | 7 | -6 | 3 | -3 | -24 | 24* | 4
COC(=O)[C@]1(CNC(=O)Nc2ccc(C)c(Cl)c2)CC(=O)N(C)[C@@H]1c1ccccc1 | . | -5 | . | -4 | . | 3 | .
CN(Cc1ccccc1)S(=O)(=O)c1cccc(C(=O)OCc2cccc(C(F)(F)F)c2)c1 | . | 0 | . | 0 | . | -1 | .
Cc1c(Cl)c([N+](=O)[O-])nn1CCCC(=O)Nc1cccc(O)c1 | 1 | 3 | -3 | 0 | 1 | -6 | .
C=CCN1C(=O)[C@@H](CC(=O)NCc2ccccc2)[C@]2(C(=O)OCC)CCCCC/C=C/12 | . | 0 | . | -1 | . | 5 | .
CN1C2=N[C@H](c3cccc(C(F)(F)F)c3)CC(=O)N2/C(=C\c2ccccc2)[C@H]1c1ccccc1 | . | -3 | . | -2 | . | 1 | .
COC(=O)C1CCCCN1C(=O)c1ccc2oc(C(C)C)nc2c1 (configuration not stated) | 0 | 1 | 1 | 3 | 1 | 17* | 6
FC(F)(F)c1ccccc1Cc1c(-c2ccccc2)nc2ccc(Cl)cn12 | -3 | 2 | . | 18 | . | -2 | .
COc1ccc2nc(SCc3cnc(C)nc3N)[nH]c2c1 | 4 | 1 | 1 | 10 | -1 | 19* | -4
Nc1ccccc1SC1CC(=O)N(c2ccc3c(c2)OCO3)C1=O (configuration not stated) | -5 | 1 | . | 4 | 8 | -1 | .
O=c1[nH]nc(CNc2ccc(C(F)(F)F)cc2)c2ccccc12 | 6 | -1 | -15 | -12 | -4 | -6 | .
CCc1cc(/C(Cc2ccc3ccccc3n2)=N\O)c(O)cc1O | 6 | 0 | 25 | 2 | 5 | 61* | 40*
CCOc1ccc(NC(=O)Nc2ccc3c(c2)N(C)C(=O)CS3)cc1 | 1 | -1 | -4 | 2 | 3 | 18* | -1
CC(=O)NC(Cc1ccccc1)P(=O)(O)O (configuration not stated) | . | -3 | . | 7 | . | -2 | .
Cn1c(NCc2ccc3occc3c2)nc2cc(-c3ccc(F)cc3)sc2c1=O | 7 | 1 | . | -5 | . | -12 | .
